Measurements reported in ChEMBL document CHEMBL5036371, “Steroid-Quinoline Hybrids for Disruption and Reversion of Protein Aggregation Processes” (ACS Med Chem Lett, 2022).
Active and inactive are the calls of the source. The rule behind the calls is not given here.

Experiments:
[1] = target: Heat shock protein beta-1 (Homo sapiens) (UniProt P04792); assay: Aggregation in human HeLa cells expressing HSP27:GFP protein in sensor assessed as HSP27:GFP foci area per cell at 5 uM incubated for 48 hrs by green fluorescent protein based confocal microscopy (rvb = 0.6)
Heat shock protein beta-1 (Homo sapiens), sequence (P04792 whole entry): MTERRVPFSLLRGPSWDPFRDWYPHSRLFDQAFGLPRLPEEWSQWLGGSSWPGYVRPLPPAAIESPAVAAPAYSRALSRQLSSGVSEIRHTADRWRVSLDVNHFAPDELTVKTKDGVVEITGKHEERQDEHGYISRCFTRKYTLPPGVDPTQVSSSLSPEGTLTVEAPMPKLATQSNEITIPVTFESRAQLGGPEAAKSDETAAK
In short: (§1)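 HeLa cells stably expressing the HSP27:GFP aggregation sensor were exposed to 5 μM nilotinib for 48 h in 0.5% EtOH vehicle. Sensor relocalization to foci was imaged by fluorescence microscopy, and green foci number and average area per cell were scored. Data are mean ± SD, n = 4–10, about 4700 cells per condition, compared by unpaired Student's t test.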

[2] = target: Heat shock protein beta-1 (Homo sapiens) (UniProt P04792); assay: Aggregation in human HeLa cells expressing HSP27:GFP protein sensor assessed as number of HSP27:GFP foci per cell at 5 uM incubated for 48 hr by green fluorescent protein based confocal microscopy (rvb = 0.71); in short: as §1
[3] = tested on: HeLa; assay: Cytotoxicity against human HeLa cells assessed as reduction in cell viability at 0.1 to 100 uM incubated for 24 to 48 hrs by Alamar blue colorimetric assay; format: cell-based; details: dose lower 0.1 µM, time lower 24 hrs, dose upper 100 µM, time upper 48 hrs
In short: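 Resazurin (alamarBlue) metabolic viability read-out in HeLa cells exposed for 24 and 48 h to 0.1, 1, 10, 50 and 100 μM compound.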

[4] = target: Amyloid-beta precursor protein (Homo sapiens) (UniProt P05067); assay: Disaggregation of aggregated huamn amyloid beta (1 to 42) fibrils in human SH-SY5Y cells assessed as decrease the area of foci to basal levels at 50 uM for 12 hour by confocal microscopy relative to control; format: cell-based
Amyloid-beta precursor protein (Homo sapiens), sequence (P05067 whole entry): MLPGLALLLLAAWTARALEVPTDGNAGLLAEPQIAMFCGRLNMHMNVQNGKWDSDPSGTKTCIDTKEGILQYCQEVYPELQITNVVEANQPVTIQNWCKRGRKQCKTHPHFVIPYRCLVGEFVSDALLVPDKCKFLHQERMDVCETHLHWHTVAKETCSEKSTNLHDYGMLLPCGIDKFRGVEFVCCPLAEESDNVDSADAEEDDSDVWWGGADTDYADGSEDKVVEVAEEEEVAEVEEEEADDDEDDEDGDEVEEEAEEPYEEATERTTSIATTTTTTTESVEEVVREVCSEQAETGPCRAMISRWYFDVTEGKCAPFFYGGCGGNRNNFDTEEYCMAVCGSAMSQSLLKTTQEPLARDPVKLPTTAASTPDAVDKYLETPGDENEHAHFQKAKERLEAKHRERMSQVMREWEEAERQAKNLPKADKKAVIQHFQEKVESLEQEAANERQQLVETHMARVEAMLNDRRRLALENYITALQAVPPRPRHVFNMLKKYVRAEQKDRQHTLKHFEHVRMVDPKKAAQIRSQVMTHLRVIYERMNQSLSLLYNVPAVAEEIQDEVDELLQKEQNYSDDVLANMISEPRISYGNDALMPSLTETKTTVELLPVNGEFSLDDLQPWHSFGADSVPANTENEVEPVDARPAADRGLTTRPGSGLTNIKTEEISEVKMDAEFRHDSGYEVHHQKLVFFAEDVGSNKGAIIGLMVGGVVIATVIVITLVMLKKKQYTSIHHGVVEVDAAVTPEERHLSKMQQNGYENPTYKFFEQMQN
In short: (§2)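 SH-SY5Y cells were loaded for 16 h with preaggregated synthetic Aβ1–42, then given compound at 50 μM for a further 12 h in 0.5% EtOH vehicle. Cells were fixed, stained with Proteostat and imaged by confocal microscopy. Number and average area of aggregate foci per cell were scored over 10–20 fields, n = 2, about 370 cells per condition. Data are mean ± SD, unpaired t test.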

[5] = target: Heat shock protein beta-1 (Homo sapiens) (UniProt P04792); assay: Disaggregation of protein aggregates in human HeLa cells expressing HSP27:GFP assessed as HSP27:GFP foci area per cell cell at 50 uM for 12 hr in presence of nilotinib by green fluorescent protein based confocal microscopy (rvb = 0.71)
In short: (§3)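 Sensor HeLa cells (HSP27:GFP) were kept for 48 h with 5 μM nilotinib, and 50 μM compound was co-added for the final 12 h in 0.5% EtOH vehicle. Green foci per cell (count and mean area) were quantified by fluorescence microscopy. Data are mean ± SD, n = 4–10, about 4700 cells per condition. Comparison was against nilotinib alone by unpaired t test.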

[6] = target: Amyloid-beta precursor protein (Homo sapiens) (UniProt P05067); assay: Inhibition of amyloid beta (1 to 42) (unknown origin) aggregation assessed as reduction in fluorescence intensity at 20 uM measured upto 30 h by thioflavin-T fluorescence assay
In short: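 Aβ1–42 peptide (10 μM) fibrillation with 20 μM compound was followed over time by thioflavin-T fluorescence, with quercetin as positive control. Inhibition was judged from reduction of final fluorescence intensity.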

[7] = target: Heat shock protein beta-1 (Homo sapiens) (UniProt P04792); assay: Disaggregation of protein aggregates in human HeLa cells expressing HSP27:GFP assessed as number of HSP27:GFP foci per cell at 50 uM for 12 hr in presence of nilotinib by green fluorescent protein based confocal microscopy (rvb = 0.71); in short: as §3
[8] = target: Amyloid-beta precursor protein (Homo sapiens) (UniProt P05067); assay: Disaggregation of aggregated human amyloid beta (1 to 42) preformed fibrils in human SH-SY5Y cells assessed as decrease the number of foci to basal levels at 50 uM for 12 hrs by confocal microscopy relative to control; format: cell-based; in short: as §2

| SMILES | Activity [1] | Activity [2] | Activity [4] | Activity [5] | inhibition [6] | Activity [7] | Activity [8] | Activity [3] |
| --- | --- | --- | --- | --- | --- | --- | --- | --- |
| Cc1cn(-c2cc(NC(=O)c3ccc(C)c(Nc4nccc(-c5cccnc5)n4)c3)cc(C(F)(F)F)c2)cn1 | 7.5 um2 | 3.96 |  |  |  |  |  |  |
| CC(C)CCC[C@@H](C)[C@H]1CC[C@H]2[C@@H]3CC=C4c5c(nc6ccc(Cl)cc6c5-c5ccccc5)CC[C@]4(C)[C@H]3CC[C@]12C |  |  | Active | 50% | inactive | 50% | inactive | Non-Toxic |
| CC(C)CCC[C@@H](C)[C@H]1CC[C@H]2[C@@H]3CC=C4c5c(nc6ccc(Cl)cc6c5-c5ccccc5Cl)CC[C@]4(C)[C@H]3CC[C@]12C |  |  | inactive | 50% | Active | 50% | Active | Non-Toxic |

Continued, in another order:

| Activity [1] | Activity [2] | Activity [4] | Activity [5] | inhibition [6] | Activity [7] | Activity [8] | SMILES | Activity [3] |
| --- | --- | --- | --- | --- | --- | --- | --- | --- |
|  |  | inactive | 50% | Active | 50% | Active | Cc1c2c(nc3ccccc13)CC[C@@]1(C)C2=CC[C@H]2[C@@H]3CC[C@H]([C@H](C)CCCC(C)C)[C@@]3(C)CC[C@@H]21 | Non-Toxic |
|  |  | inactive | 50% | inactive | 50% | Active | CC(C)CCC[C@@H](C)[C@H]1CC[C@H]2[C@@H]3CC=C4c5c(nc6ccccc6c5-c5ccccc5)CC[C@]4(C)[C@H]3CC[C@]12C | Non-Toxic |
